This note sets out measurements from ChEMBL document CHEMBL1125392, “Antitumor agents. 124. New 4 beta-substituted aniline derivatives of 6,7-O,O-demethylene-4'-O-demethylpodophyllotoxin and related compounds as potent inhibitors of human DNA topoisomerase II” (J Med Chem, 1992).

Usually IC50 stands for the concentration needed to halve the response being measured. Higher therefore signals weaker potency.

Assay [1] can be described thus: Concentration required for 50% reduction in KB cell number after 3-day incubation. It is filed as functional, cell-based, Homo sapiens.
For the next assay, the system named is Nucleic Acid. Briefly: Effect on cellular protein DNA complex formation(%) at 10 uM in comparison with etoposide. It counts as functional.
Assay [2] deals with DNA topoisomerase II (Homo sapiens) (UniProt P11388+Q02880). Briefly: Inhibition of human DNA Topoisomerase II. It is filed as protein assay. In outline:
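Human DNA topoisomerase II catalytic inhibition was tested at five concentrations (10, 20, 25, 50 and 100 μM). ID50 was set from the degree of inhibition observed across these concentrations.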

For the compound `COc1cc([C@@H]2c3cc4c(cc3[C@@H](Nc3ccc(C#N)cc3)[C@H]3COC(=O)[C@H]23)OCO4)cc(OC)c1O`, the concentration for half-maximal inhibition (IC50) in assay [1] stood at 0.64 µM. The compound further registered a Complex formation in the assay on Nucleic Acid of 211%.
`COc1cc2c(cc1OC)[C@@H](Nc1ccc([N+](=O)[O-])cc1)[C@H]1COC(=O)[C@@H]1[C@@H]2c1cc(OC)c(OC)c(OC)c1` displayed a concentration for half-maximal inhibition (IC50) in assay [1] of 7.3 µM. The compound also showed an ID50 in assay [2] of over 100 µM. In the assay on Nucleic Acid, the Complex formation was 8%.
Taken in the same sequence, the figures for `CCOC(=O)c1ccc(N[C@@H]2c3cc(OC)c(OC)cc3[C@@H](c3cc(OC)c(OC)c(OC)c3)[C@H]3C(=O)OC[C@@H]32)cc1` were 5.5 µM, over 100 µM and 9%.
Taken in the same sequence, the figures for `COc1cc2c(cc1OC)[C@@H](Nc1ccc(C#N)cc1)[C@H]1COC(=O)[C@@H]1[C@@H]2c1cc(OC)c(OC)c(OC)c1` were 5.8 µM, over 100 µM and 12%.
In the case of `COc1cc([C@@H]2c3cc(O)c(O)cc3[C@@H](Nc3cccc(O)c3)[C@H]3COC(=O)[C@H]23)cc(OC)c1O`, the IC50 in assay [1] is over 2.1 µM. In addition, the ID50 in assay [2] was 20 µM. The compound further showed a Complex formation with Nucleic Acid of 18%.
The like results for `CCOC(=O)c1ccc(N[C@@H]2c3cc(OC)c(OC)cc3[C@@H](c3cc(OC)c(O)c(OC)c3)[C@H]3C(=O)OC[C@@H]32)cc1` were, in that order, under 0.7 µM, 100 µM and 127%.
For the compound `COc1cc([C@@H]2c3cc(O)c(O)cc3[C@@H](Nc3ccccc3)[C@H]3COC(=O)[C@H]23)cc(OC)c1OC`, the half-inhibitory concentration (IC50) in assay [1] is over 2.1 µM. For the same compound, the ID50 in assay [2] was found to be 50 µM. In the assay on Nucleic Acid, this compound returned a Complex formation of 9%.
Taken in the same sequence, the figures for `COc1cc2c(cc1OC)[C@@H](Nc1ccc(C#N)cc1)[C@H]1COC(=O)[C@@H]1[C@@H]2c1cc(OC)c(O)c(OC)c1` were under 0.77 µM, 50 µM and 125%.
Taken in the same sequence, the figures for `COc1cc2c(cc1OC)[C@@H](Nc1ccc([N+](=O)[O-])cc1)[C@H]1COC(=O)[C@@H]1[C@@H]2c1cc(OC)c(O)c(OC)c1` were 1.3 µM, 100 µM and 75%.
Taken in the same sequence, the figures for `CCOC(=O)c1ccc(N[C@@H]2c3cc(O)c(O)cc3[C@@H](c3cc(OC)c(OC)c(OC)c3)[C@H]3C(=O)OC[C@@H]32)cc1` were over 1.8 µM, 100 µM and 22%.
Compound `COc1cc([C@@H]2c3cc(O)c(O)cc3[C@@H](Nc3ccc([N+](=O)[O-])cc3)[C@H]3COC(=O)[C@H]23)cc(OC)c1OC` gave an IC50 in assay [1] of over 1.9 µM. In assay [2], this compound displayed an ID50 of over 100 µM. For the same compound, the Complex formation in the assay on Nucleic Acid is 23%.
Taken in the same sequence, the figures for `COc1cc([C@@H]2c3cc(O)c(O)cc3[C@@H](Nc3ccccc3)[C@H]3COC(=O)[C@H]23)cc(OC)c1O` were over 2.2 µM, 25 µM and 84%.
On to `COc1cc2c(cc1OC)[C@@H](Nc1ccc(F)cc1)[C@H]1COC(=O)[C@@H]1[C@@H]2c1cc(OC)c(OC)c(OC)c1`, for which, in assay [1], the IC50 is 7.6 µM. In assay [2], this compound returned an ID50 of over 100 µM. The same compound displayed a Complex formation in the assay on Nucleic Acid of 8%.
Consider `COc1cc([C@@H]2c3cc(O)c(O)cc3[C@@H](Nc3ccc(C#N)cc3)[C@H]3COC(=O)[C@H]23)cc(OC)c1OC`, for which the IC50 in assay [1] was over 2 µM. In assay [2], this compound came in with an ID50 of over 100 µM. This compound also came in with a Complex formation in the assay with Nucleic Acid of 33%.
With `COc1cc([C@@H]2c3cc(O)c(O)cc3[C@@H](Nc3ccc(F)cc3)[C@H]3COC(=O)[C@H]23)cc(OC)c1OC`, the IC50 in assay [1] is over 2 µM. For the same compound, the ID50 in assay [2] was 50 µM. The Complex formation in the assay with Nucleic Acid stood at 11%.
Taken in the same sequence, the figures for `CCOC(=O)c1ccc(N[C@@H]2c3cc(O)c(O)cc3[C@@H](c3cc(OC)c(O)c(OC)c3)[C@H]3C(=O)OC[C@@H]32)cc1` were 1.46 µM, 20 µM and 138%.
In turn, `CCOC(=O)c1ccc(N[C@@H]2c3cc4c(cc3[C@@H](c3cc(OC)c(O)c(OC)c3)[C@H]3C(=O)OC[C@@H]32)OCO4)cc1` gave a concentration for half-maximal inhibition (IC50) in assay [1] of 0.84 µM. The compound further yielded a Complex formation in the assay on Nucleic Acid of 207%.
In the case of `COc1cc([C@@H]2c3cc(O)c(O)cc3[C@@H](Nc3ccc([N+](=O)[O-])cc3)[C@H]3COC(=O)[C@H]23)cc(OC)c1O`, in assay [1], the IC50 is 1.5 µM. This compound also displayed an ID50 in assay [2] of 20 µM. In the assay with Nucleic Acid, this compound displayed a Complex formation of 99%.
In assay [1], `COc1cc([C@@H]2c3cc(O)c(O)cc3[C@@H](Nc3cccc(O)c3)[C@H]3COC(=O)[C@H]23)cc(OC)c1OC` returned an IC50 of over 2 µM. Also, the ID50 in assay [2] was found to be 50 µM. The compound also came in with a Complex formation with Nucleic Acid of 4%.
The like results for `COc1cc([C@@H]2c3cc(O)c(O)cc3[C@@H](Nc3ccc(C#N)cc3)[C@H]3COC(=O)[C@H]23)cc(OC)c1O` were, in that order, 2 µM, 20 µM and 62%.
Regarding `COc1cc([C@@H]2c3cc4c(cc3[C@@H](Nc3ccc(F)cc3)[C@H]3COC(=O)[C@H]23)OCO4)cc(OC)c1O`, in assay [1], the midpoint of inhibition, the IC50, lay at 0.24 µM. In the assay with Nucleic Acid, this compound had a Complex formation of 213%.
The compound `COc1cc([C@@H]2c3cc4c(cc3[C@@H](O[C@@H]3O[C@@H]5CO[C@@H](C)O[C@H]5[C@H](O)[C@H]3O)[C@H]3COC(=O)[C@H]23)OCO4)cc(OC)c1O` [ETOPOSIDE] returned an IC50 in assay [1] of 0.2 µM. This compound also came in with a Complex formation in the assay with Nucleic Acid of 100%.
Taken in the same sequence, the figures for `COc1cc([C@@H]2c3cc4c(cc3[C@@H](Nc3ccc([N+](=O)[O-])cc3)[C@H]3COC(=O)[C@H]23)OCO4)cc(OC)c1O` were 0.49 µM and 323%.
`COc1cc2c(cc1OC)[C@@H](Nc1ccc(F)cc1)[C@H]1COC(=O)[C@@H]1[C@@H]2c1cc(OC)c(O)c(OC)c1` came in with a half-maximal inhibitory concentration (IC50) in assay [1] of 0.78 µM. The compound further gave an ID50 in assay [2] of 50 µM. The compound also came in with a Complex formation in the assay with Nucleic Acid of 108%.
The like results for `COc1cc([C@@H]2c3cc(O)c(O)cc3[C@@H](Nc3ccc(F)cc3)[C@H]3COC(=O)[C@H]23)cc(OC)c1O` were, in that order, over 2.1 µM, 25 µM and 52%.
